Assay results: PMC6175093 (Journal of Clinical Pharmacology, 2018)
Read-outs that look alike come from different tables or passages of the source.

Key:
[1] = type: in vivo, human; conditions: metabolite; for t½: mean (SD); for Tmax: median (minimum, maximum)
Outline: (§1)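 Randomized two-sequence crossover in healthy adults, ≥10-day washout. Single oral 4-mg rosiglitazone was given alone on day 1, or on day 3 of the test compound regimen (1250 mg loading dose on day 1, then 750 mg once daily for 7 more days), after a 10-h fast. K2EDTA blood was drawn predose to 120 h and plasma stored at ~−70°C. LC-MS/MS, LLOQ 0.500 ng/mL. GMR (90%CI) came from a linear mixed effect model.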

[2] = type: in vivo, human; conditions: for AUC / AUC_%Extrap_obs: geometric mean (CV%)
Outline: as §1

[3] = Safety and tolerability in phase 1 study; type: in vivo, human
Outline: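 Healthy adults in a two-period crossover: single oral 4-mg rosiglitazone alone, and the test compound (1250 mg on day 1, 750 mg daily for 7 days) with rosiglitazone on day 3. Dosing was fasted. Adverse events were recorded from informed consent until 14 days after the last dose and graded by intensity.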

[4] = Phase 1 study: plasma PK of SCY‐078 after loading dose and repeat daily doses; type: in vivo, human
Outline: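 Healthy adults fasted 10 h, then took the oral test compound: 1250-mg loading dose on day 1, then 750 mg once daily for 7 more days. Blood was drawn predose and 0.5–24 h on day 1, predose and 0.5–16 h on day 3, and as troughs before dosing on days 4–8. K2EDTA plasma was centrifuged at 2000 g and stored at ~−70°C. Validated LC-MS/MS, LLOQ 5.00 ng/mL.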

CYP2C8 [5] = test: In vitro CYP2C8 inhibition; type: in vitro ADME
CYP2C8 [6] = conditions: inhibition of CYP2C8‐mediated N‐desethyl‐amodiaquine activity; ref Wring SA, Park SM, unpublished data on file; cited from earlier work
other CYP isoforms = conditions: ref Wring SA, Park SM, unpublished data on file; cited from earlier work
[7] = cited from earlier work
Candida species = conditions: in vivo murine models for invasive fungal infections with Candida species; cited from earlier work
[8] = phase 1 drug‐drug interaction study; cited from earlier work
[9] = test system: Candida and Aspergillus species clinical isolates; conditions: cited from earlier work
[10] = rosiglitazone 4 mg + SCY‐078 750 mg, day 3, n = 17, geometric mean (CV%)
[11] = rosiglitazone 4 mg + SCY‐078 750 mg, day 3, n = 17
[12] = rosiglitazone 4 mg alone, day 1, n = 17, geometric mean (CV%)
[13] = rosiglitazone 4 mg alone, day 1, n = 17
[14] = both, human, plasma, oral, 4 mg
[15] = all treatments pooled, 24 subjects
[16] = both, human, plasma, po, 1250 mg

O=C1NC(=O)C(Cc2ccc(OCCNc3ccccn3)cc2)S1 (stereo not shown) [N‐Desmethylrosiglitazone, N‐desmethylrosiglitazone]
AUC ([1]; 0 to infinity, rosiglitazone 4 mg + SCY‐078 750 mg, day 3, n = 17, geometric mean (CV%)): 2260 (15.5) μg·hr/mL | AUC0‐24h GMR rosiglitazone + SCY‐078 vs rosiglitazone alone ([1]; geometric mean ratio (90%CI)): 0.97 (0.89‐1.06) | AUC0‐last GMR rosiglitazone + SCY‐078 vs rosiglitazone alone ([1]; geometric mean ratio (90%CI)): 1.03 (0.95‐1.12) | AUC GMR rosiglitazone + SCY‐078 vs rosiglitazone alone ([1]; geometric mean ratio (90%CI)): 1.03 (0.95‐1.12) | Cmax GMR rosiglitazone + SCY‐078 vs rosiglitazone alone ([1]; geometric mean ratio (90%CI)): 0.97 (0.88‐1.07) | AUC0‐24h [1, 10]: 1.31 µg·h/mL | AUC0‐last [1, 10]: 2.24 µg·h/mL | AUC_%Extrap_obs [1, 10]: 0.90 (45.6) % | Cmax [1, 10]: 70.4 (16.4) ng/mL | t½ [1, 11]: 15.2 (2.3) h | Tmax [1, 11]: 8.0 (6.0, 16.0) h | AUC0‐24h [1, 12]: 1.34 µg·h/mL | AUC0‐last [1, 12]: 2.17 µg·h/mL | AUC_%Extrap_obs [1, 12]: 0.91 (52.4) % | Cmax [1, 12]: 72.8 (17.6) ng/mL | t½ [1, 13]: 14.5 (2.4) h | Tmax [1, 13]: 6.0 (4.0, 12.0) h

CN(CCOc1ccc(CC2SC(=O)NC2=O)cc1)c1ccccn1 (stereo not shown) [Rosiglitazone, rosiglitazone]
Cmax [2, 14]: 295 ng/mL | Tmax [2, 14]: 0.5 h | half-life [2, 14]: 3.7 h | AUC ([2]; both, human, plasma, oral, AUC0‐24h, rosiglitazone 4 mg + SCY‐078 750 mg, day 3, n = 17): 1420 µg·h/mL | AUC ([2]; both, human, plasma, oral, AUC0‐last, rosiglitazone 4 mg + SCY‐078 750 mg, day 3, n = 17): 1440 µg·h/mL | AUC0‐24h GMR rosiglitazone + SCY‐078 vs rosiglitazone alone ([2]; geometric mean ratio (90%CI)): 0.98 (0.89‐1.08) | AUC0‐last GMR rosiglitazone + SCY‐078 vs rosiglitazone alone ([2]; geometric mean ratio (90%CI)): 0.99 (0.90‐1.10) | AUC GMR rosiglitazone + SCY‐078 vs rosiglitazone alone ([2]; geometric mean ratio (90%CI)): 0.99 (0.90‐1.10) | Cmax GMR rosiglitazone + SCY‐078 vs rosiglitazone alone ([2]; geometric mean ratio (90%CI)): 0.80 (0.70‐0.90) | AUC_%Extrap_obs [2, 11]: 0.71 (62.2) % | AUC_%Extrap_obs [2, 13]: 0.58 (74.3) % | treatment‐emergent AE: diarrhea ([3]; all treatments pooled (rosiglitazone alone and with SCY‐078), 24 subjects): 58.3% | serious AEs and deaths [3, 15]: no serious AEs | treatment‐emergent AE: abdominal pain [3, 15]: 41.7% | treatment‐emergent AE: contact dermatitis [3, 15]: 8.3% | treatment‐emergent AE: dizziness [3, 15]: 8.3% | treatment‐emergent AE: headache [3, 15]: 16.7% | treatment‐emergent AE: menstruation irregularity [3, 15]: 12.5% | treatment‐emergent AE: nausea [3, 15]: 41.7% | treatment‐emergent AE: somnolence [3, 15]: 8.3% | treatment‐emergent AE: vomiting [3, 15]: 25% | tolerability ([3]; rosiglitazone in the presence and absence of repeat doses of SCY‐078, healthy subjects): generally well tolerated

CC(C)[C@@H](C)[C@@]1(C)CC[C@]2(C)[C@H]3CC[C@@H]4[C@@]5(COC[C@@]4(C)[C@@H](OC[C@](C)(N)C(C)(C)C)[C@H](n4ncnc4-c4ccncc4)C5)C3=CC[C@@]2(C)[C@@H]1C(=O)O [SCY‐078]
Tmax ([4]; both, human, plasma, oral): 6 h | AUC [4, 16]: 11.6 µg·h/mL | Tmax [4, 16]: 6 h | concentration at 24 h [4, 16]: 294 ng/mL | Cmax ([4]; both, human, plasma, po, 1250 mg, Cmax, day 1, oral 1250‐mg loading dose, fasted, geometric mean (CV%)): 783 ng/mL | maximum concentration in plasma ([4]; day 3, once‐daily oral regimen, molar equivalent of ∼0.93 μg/mL): 1.28 µM | absorption ([4]; following the loading dose and repeated daily doses): well absorbed | unbound concentration in plasma as % of the CYP2C8 IC50 (CYP2C8 [5]; day 3 Cmax, based on 99.7% binding to plasma proteins): ~3% | plasma Cmax exceeds the in vitro CYP2C8 IC50 (CYP2C8 [5]; day 3 total Cmax vs IC50): approximately 4 fold | IC50 (CYP2C8 [6]): ~300 nM | IC50 values for other CYP isoforms, fold higher than CYP2C8 (other CYP isoforms): > 5 fold | binding to plasma proteins [7]: 99.7% | efficacy target exposure (Candida species): 11.2 μg·h^2/mL | interaction with tacrolimus [8]: no clinically relevant interaction | in vitro activity against Candida and Aspergillus species clinical isolates [9]: potent in vitro activity | activity against azole‐resistant, most echinocandin‐resistant, and multidrug‐resistant strains of Candida species ([9]; in vitro): retained activity
